Measurements as given in PubChem BioAssay.
The source made the active and inactive calls.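 The calls were made as follows, unless noted: active = viability at or below 10% of carrier control in both of two separate runs; inconclusive = viability at or below 10% in only one of the two runs; inactive = the rest.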

Columns and labels:
[1] = Her2 expression decrease, cell viability multiplex – SKBR3 breast tumor cells, AlphaScreen, ATP viability, primary screen (AID 461;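 active = Her2 level under about 52% in both replicate screens, with viability over 70% of control, limit read from the data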;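 as to Her2 level: lower value means less Her2 protein in the cells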;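 as to viability: percent of carrier control wells set as 100% viability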); conditions: SKBR3 Her2 protein level, 18-24 h, measured here: SKBR3 viability, ATP luminescence, at 10 µM
[2] = target: Receptor tyrosine-protein kinase erbB-2 (Homo sapiens) (UniProt P04626); test: as above; conditions: 18-24 h, at 10 µM, stronger effect = lower value
[3] = reduced viability of SK-BR-3 breast cancer cells – cell-based, 24 h, human, pilot screen (AID 572); conditions: SK-BR-3 viability, CellTiter-Glo luminescence, at 10 µM, stronger effect = lower value;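 also: compound exposure lasted between 18 and 24 h rather than exactly 24 h; 100% = carrier-treated control wells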
[4] = HUVEC growth inhibition – cell-based, human, primary screen (AID 575;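 active = viability at or below 30% in both replicate assays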;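 also: 100% = median of untreated cell wells with 0.1% DMSO on each plate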); conditions: HUVEC proliferation, CellTiter-Glo luminescence, 72 h; at 10 µM; stronger effect = lower value
Procedure, shortened: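 Test system: primary human umbilical vein endothelial cells. Quantity: 1250 cells/well. Compound: single 10 µM dose, 0.1% DMSO, from 5x medium stock. Timing: 72 h treatment at 37 °C. Detection: ATP-based CellTiter-Glo luminescent read. Benchmarks: vehicle and MePR control wells. Format: 384-well plates coated with collagen.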

[5] = H69AR cell proliferation blockers – human, duplicate replicates, primary screen (AID 580;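 active = viability at or under a set limit in both replicates, limit being median viability minus 3 SD, cut at about 48% in these data, passing the limit was not always enough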;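 also: 100% = mean luminescence of untreated wells and 0% = no signal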); conditions: H69AR lung tumor cells viability, ATP luminescence, 72 h; at 10 µM; stronger effect = lower value
[6] = MRP1 drug-resistance reversers in H69AR cells – cell-based, doxorubicin co-treatment, pilot screen (AID 601;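 active = viability loss from added drug above about 55%, and viability with drug at most 40%, in both replicates, limit read from the data, passing the limit was not always enough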); conditions: CellTiter-Glo, 72 h, at 10 µM; for differential viability (reversal): stronger effect = higher value
[7] = yeast transport mutant growth inhibition pilot in 384-well plates, post-Golgi transport modulator project (AID 636; in the data active = inhibition above about 31%); conditions: absorbance 615 nm, about 18 h, stronger effect = higher value
[8] = growth suppression of yeast trafficking mutant, preliminary HTS, modulators of trafficking downstream of Golgi apparatus project, 1536-format plate, OD 615 nm (AID 637; in the data active = inhibition above about 30%); conditions: yeast transport mutant growth, absorbance 615 nm, 18 h; stronger effect = higher value
[9] = H69AR cells + 2 uM doxorubicin, measured here: viability with 2 uM doxorubicin, stronger effect = lower value
[10] = H69AR cells, compound alone cytotoxicity

Chain of Receptor tyrosine-protein kinase erbB-2 (Homo sapiens) (P04626 whole entry, looked up): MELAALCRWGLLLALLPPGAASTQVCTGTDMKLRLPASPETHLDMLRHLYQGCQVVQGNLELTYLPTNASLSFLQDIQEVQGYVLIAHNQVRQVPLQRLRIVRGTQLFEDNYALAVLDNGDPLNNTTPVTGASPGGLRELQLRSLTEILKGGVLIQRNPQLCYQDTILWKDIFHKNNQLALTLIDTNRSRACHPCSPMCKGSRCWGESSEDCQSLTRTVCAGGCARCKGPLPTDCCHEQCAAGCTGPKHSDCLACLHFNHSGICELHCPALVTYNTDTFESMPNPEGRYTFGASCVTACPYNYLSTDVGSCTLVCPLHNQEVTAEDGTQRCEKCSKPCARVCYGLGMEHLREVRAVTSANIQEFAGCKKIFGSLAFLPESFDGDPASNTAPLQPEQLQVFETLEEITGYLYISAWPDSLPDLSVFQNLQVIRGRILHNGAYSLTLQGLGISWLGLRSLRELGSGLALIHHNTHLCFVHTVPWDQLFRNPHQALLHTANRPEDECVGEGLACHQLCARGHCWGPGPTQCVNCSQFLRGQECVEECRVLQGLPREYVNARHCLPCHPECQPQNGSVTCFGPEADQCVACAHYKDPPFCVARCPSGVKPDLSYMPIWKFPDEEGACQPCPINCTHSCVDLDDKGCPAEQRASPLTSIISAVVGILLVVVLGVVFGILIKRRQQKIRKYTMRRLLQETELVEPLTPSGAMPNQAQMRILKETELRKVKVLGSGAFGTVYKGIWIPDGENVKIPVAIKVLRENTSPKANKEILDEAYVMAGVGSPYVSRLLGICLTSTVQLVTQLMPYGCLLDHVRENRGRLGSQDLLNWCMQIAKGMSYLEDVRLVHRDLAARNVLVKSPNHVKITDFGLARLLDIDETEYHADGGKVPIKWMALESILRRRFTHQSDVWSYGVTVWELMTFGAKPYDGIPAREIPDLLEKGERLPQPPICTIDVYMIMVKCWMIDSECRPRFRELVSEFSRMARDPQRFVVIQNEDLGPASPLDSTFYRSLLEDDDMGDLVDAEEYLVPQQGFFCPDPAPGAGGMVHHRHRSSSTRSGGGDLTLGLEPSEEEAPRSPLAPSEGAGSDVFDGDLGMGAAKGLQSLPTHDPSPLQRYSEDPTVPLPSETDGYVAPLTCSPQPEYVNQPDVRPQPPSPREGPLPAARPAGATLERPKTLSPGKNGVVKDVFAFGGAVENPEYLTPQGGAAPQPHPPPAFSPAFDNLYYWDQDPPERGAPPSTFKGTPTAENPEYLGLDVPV

Row | SMILES | viability [1] [%] | Her2 level [2] | viability [3] | viability [4] | viability [5] | differential viability (reversal) ([6]; H69AR cells + 2 uM doxorubicin) | viability [6, 9] [%] | viability [6, 10] [%] | inhibition [7] | inhibition [8]
1 | COc1ccc(C(CNC(=O)CN2C(=O)NC3(CC(C)CC(C)(C)C3)C2=O)N2CCOCC2)cc1 (stereo not given) | 94.5 | 108% (inactive) | 94.5% (inactive) | 90.4% (inactive) | 90.5% (inactive) | 1.81% (inactive) | 88.7 | 90.5 | -5.73% (inactive) | -2.62% (inactive)
2 | C=CCNC(=O)CN(c1cccc(Br)c1)S(C)(=O)=O | 96 | 106% (inactive) | 96% (inactive) | 94.6% (inactive) | 102% (inactive) | 10.9% (inactive) | 91.3 | 102 | -5.6% (inactive) | 0.16% (inactive)
3 | O=C(NCc1ccco1)c1cc2n(n1)C(C(F)(F)F)CC(c1ccc(F)cc1)N2 (stereo not given) | 120 | 106% (inactive) | 120% (inactive) | 67.1% (inactive) | 86.8% (inactive) | 3.92% (inactive) | 82.9 | 86.8 | -4.8% (inactive) | -4.68% (inactive)
4 | O=C(Nc1ccc(F)cc1F)NC1CC(=O)N(Cc2ccccc2)C1 (stereo not given) | 92.5 | 89.5% (inactive) | 92.5% (inactive) | 109% (inactive) | 95.1% (inactive) | 0.32% (inactive) | 94.8 | 95.1 | 1.78% (inactive) | 26.2% (inactive)
5 | C[C@H](NC(=O)Nc1ccccc1F)C(=O)O | 100 | 96% (inactive) | 100% (inactive) | 101% (inactive) | 100% (inactive) | -14.3% (inactive) | 115 | 100 | -3.42% (inactive) | 4.43% (inactive)
6 | O=c1[nH]c2sc3c(c2c2nncn12)CCCC3 | 136 | 114% (inactive) | 136% (inactive) | 76.4% (inactive) | 100% (inactive) | 7.53% (inactive) | 92.7 | 100 | -6.16% (inactive) | 2.54% (inactive)
7 | Cc1ccc(S(=O)(=O)N(CC(=O)N2CCC(C(N)=O)CC2)c2cccc(C(F)(F)F)c2)cc1 | 99.5 | 120% (inactive) | 99.5% (inactive) | 87.8% (inactive) | 82.9% (inactive) | -6.52% (inactive) | 89.4 | 82.9 | -3.33% (inactive) | 5% (inactive)
8 | CCn1c(C)nc2cc(C(=O)OCCC(F)(F)F)ccc21 | 100 | 112% (inactive) | 100% (inactive) | 108% (inactive) | 89.8% (inactive) | -3.94% (inactive) | 93.7 | 89.8 | -2.44% (inactive) | 7.67% (inactive)
9 | O=C(Nc1ccccc1)c1ccc(NCC2CCCO2)c(S(=O)(=O)N2CCOCC2)c1 (stereo not given) | 87 | 95% (inactive) | 87% (inactive) | 102% (inactive) | 90% (inactive) | 4.29% (inactive) | 85.7 | 90 | -3.16% (inactive) | -5.87% (inactive)
10 | COc1ccccc1C(=O)n1nc(-c2ccc(Cl)cc2)nc1N | 90 | 74.5% (inactive) | 90% (inactive) | 78.7% (inactive) | 71.2% (inactive) | -13.7% (inactive) | 84.9 | 71.2 | -5.06% (inactive) | -8.5% (inactive)
11 | CC1(C)CNC(=O)c2sc(N3CCOCC3)nc2C1 | 114 | 87% (inactive) | 114% (inactive) | 67.9% (inactive) | 77.3% (inactive) | -4.71% (inactive) | 82 | 77.3 | -3.82% (inactive) | 1.27% (inactive)
12 | Cc1cc(C)cc(NC(=O)C2CCCN(c3nccc(C)n3)C2)c1 (stereo not given) | 85 | 101% (inactive) | 85% (inactive) | 84% (inactive) | 104% (inactive) | 12.9% (inactive) | 91.1 | 104 | 0.91% (inactive) | -5.25% (inactive)
13 | COC(=O)CCn1nnc(-c2cccs2)n1 | 99.5 | 126% (inactive) | 99.5% (inactive) | 101% (inactive) | 103% (inactive) | 5.5% (inactive) | 97.4 | 103 | 3.73% (inactive) | 4.1% (inactive)
14 | O=C1CC(c2ccco2)=Nc2ccccc2N1 | 95 | 118% (inactive) | 95% (inactive) | 94.9% (inactive) | 109% (inactive) | 16.7% (inactive) | 92.5 | 109 | -0.13% (inactive) | -3.06% (inactive)
15 | COc1cccc(C(=O)N2CCCC(c3nc(-c4cccs4)no3)C2)c1 (stereo not given) | 98 | 81.5% (inactive) | 98% (inactive) | 93.4% (inactive) | 95.5% (inactive) | 2.9% (inactive) | 92.6 | 95.5 | -7.43% (inactive) | 4.26% (inactive)
16 | Cc1cc(C)cc(NS(=O)(=O)c2ccc3[nH]c(=O)[nH]c3c2)c1 | 108 | 89% (inactive) | 108% (inactive) | 90.1% (inactive) | 85.5% (inactive) | -0.57% (inactive) | 86 | 85.5 | -2.21% (inactive) | -4.5% (inactive)

Row | SMILES | viability [1] [%] | Her2 level [2] | viability [3] | viability [4] | viability [5] | differential viability (reversal) ([6]; H69AR cells + 2 uM doxorubicin) | viability [6, 9] [%] | viability [6, 10] [%] | inhibition [7] | inhibition [8]
17 | CC(C)(C)c1cc(CCC(=O)N2CCNCC2)c(C(C)(C)C)cc1O | 106 | 85.5% (inactive) | 106% (inactive) | 82.9% (inactive) | 98.3% (inactive) | 8% (inactive) | 90.3 | 98.3 | -0.26% (inactive) | -2.46% (inactive)
18 | CC1Cc2ccccc2N1C(=O)CSc1nnc2n1C(C)(C)Cc1ccccc1-2 (stereo not given) | 79 | 105% (inactive) | 79% (inactive) | 71.8% (inactive) | 82.4% (inactive) | -7.96% (inactive) | 90.4 | 82.4 | -6.4% (inactive) | -7.3% (inactive)
19 | Cn1c(=O)c2c(nc(SCC(=O)O)n2Cc2cccc(C(F)(F)F)c2)n(C)c1=O | 97.5 | 84% (inactive) | 97.5% (inactive) | 94.7% (inactive) | 95.6% (inactive) | 5.41% (inactive) | 90.2 | 95.6 | -4.67% (inactive) | 0.81% (inactive)
20 | Cc1cc(OCC(=O)N2CCOCC2)cc2oc(=O)c3ccccc3c12 | 108 | 100% (inactive) | 108% (inactive) | 109% (inactive) | 85.1% (inactive) | -0.74% (inactive) | 85.9 | 85.1 | 0.39% (inactive) | -10.8% (inactive)
21 | O=C(c1ccc2c(c1)OCCO2)C1CCN(C(=O)c2ccc(F)cc2)CC1 | 102 | 111% (inactive) | 102% (inactive) | 93.7% (inactive) | 83.8% (inactive) | -16.2% (inactive) | 99.9 | 83.8 | -6.35% (inactive) | -3.11% (inactive)
22 | COC(=O)c1c(C#N)c(N)nc2c1CCC2 | 117 | 97% (inactive) | 117% (inactive) | 90.6% (inactive) | 93.7% (inactive) | 0.57% (inactive) | 93.1 | 93.7 | -5.2% (inactive) | -4.13% (inactive)
23 | CCN1C(=O)N(CC)C2C1N(C(C)=O)C(=O)N2C(C)=O (stereo not given) | 107 | 102% (inactive) | 107% (inactive) | 104% (inactive) | 94.8% (inactive) | 11.9% (inactive) | 83 | 94.8 | -5.66% (inactive) | -2.18% (inactive)
24 | COc1ccc(OC)c(C2=Nn3c(nnc3C3CCCCC3)SC2)c1 | 94 | 104% (inactive) | 94% (inactive) | 75.4% (inactive) | 78.1% (inactive) | 0.07% (inactive) | 78 | 78.1 | 5.92% (inactive) | 3.06% (inactive)
25 | Cc1cccc(-n2ccnc2SCC(=O)Nc2cc(C)on2)c1 | 96 | 102% (inactive) | 96% (inactive) | 96.3% (inactive) | 99.1% (inactive) | 18.6% (inactive) | 80.4 | 99.1 | 0.79% (inactive) | -4.91% (inactive)
26 | CC1CN(Cc2nc3c(c(=O)[nH]c(=O)n3C)n2CC(N)=O)CC(C)O1 (stereo not given) | 99.5 | 97.5% (inactive) | 99.5% (inactive) | 88.6% (inactive) | 102% (inactive) | 9.96% (inactive) | 92.4 | 102 | 0.51% (inactive) | 0.67% (inactive)
27 | CC(C)CCN1CC(C(=O)NCc2ccccc2)CC1=O (stereo not given) | 88.5 | 87.5% (inactive) | 88.5% (inactive) | 88% (inactive) | 92.6% (inactive) | 1.32% (inactive) | 91.2 | 92.6 | 1.28% (inactive) | -0.83% (inactive)
28 | O=C1OCCC1Sc1ncnc2sc3c(c12)CCC3 (stereo not given) | 95.5 | 84.5% (inactive) | 95.5% (inactive) | 97.6% (inactive) | 104% (inactive) | 11.8% (inactive) | 91.9 | 104 | -4.67% (inactive) | -0.32% (inactive)
29 | O=C(CSc1nnc2ncccn12)N1CCCCCC1 | 102 | 85% (inactive) | 102% (inactive) | 103% (inactive) | 107% (inactive) | 15.6% (inactive) | 91.3 | 107 | -3.84% (inactive) | -7.3% (inactive)
30 | Cc1sc2nc(CN3CCN(S(=O)(=O)c4cccc5nonc45)CC3)[nH]c(=O)c2c1C | 102 | 93.5% (inactive) | 102% (inactive) | 66.4% (inactive) | 87.9% (inactive) | 9.52% (inactive) | 78.4 | 87.9 | -6.05% (inactive) | 0.5% (inactive)
31 | CCSc1nnc(NC(=O)c2ccc(C)o2)s1 | 96.5 | 98.5% (inactive) | 96.5% (inactive) | 105% (inactive) | 116% (inactive) | 18.2% (inactive) | 97.4 | 116 | -4.13% (inactive) | -5.32% (inactive)
